From ChEMBL document CHEMBL1955763, “Antimicrobial activity of sulfonamides containing 5-chloro-2-hydroxybenzaldehyde and 5-chloro-2-hydroxybenzoic acid scaffold” (Eur J Med Chem, 2012)
≈ marks a conversion by molar mass, not a printed value.

How the values were obtained:
[1] = system: Trichosporon asahii; assay: Antifungal activity against Trichosporon asahii 1188 after 24 hrs by broth microdilution method; assay type: functional; details: Trichosporon asahii, 1188, 24 h
Procedure, shortened: (§1)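 Microdilution broth per CLSI M27-A3 (yeasts) or M38-A2 (moulds) in RPMI 1640 with glutamine, buffered to pH 7.0 with 0.165 mol MOPS. Compounds were in DMSO. Final inoculum was 5 × 10³ ± 0.2 CFU/mL. Other conditions matched the antibacterial assay, with MIC as IC₉₀ read visually and at 540 nm. Determined twice, in duplicate.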

[2] = system: Aspergillus fumigatus; assay: Antifungal activity against Aspergillus fumigatus 231 after 24 hrs by broth microdilution method; assay type: functional; details: Aspergillus fumigatus, 231, 24 h; procedure, shortened: as §1
[3] = system: Lichtheimia corymbifera; assay: Antifungal activity against Absidia corymbifera 272 after 24 hrs by broth microdilution method; assay type: functional; details: Lichtheimia corymbifera, 272, 24 h; procedure, shortened: as §1
[4] = system: Trichophyton mentagrophytes; assay: Antifungal activity against Trichophyton mentagrophytes 445 after 24 hrs by broth microdilution method; assay type: functional; details: Trichophyton mentagrophytes, 445, 24 h
[5] = Selectivity ratio of IC50 for human HepG2 cell sto MIC100 for Mycobacterium kansasii 6509/96; assay type: functional
[6] = Selectivity ratio of IC50 for human HepG2 cell sto MIC90 for Staphylococcus aureus CCM 4516/08; assay type: functional
[7] = system: Mycobacterium tuberculosis; assay: Antimycobacterial activity against Mycobacterium tuberculosis H37Rv 331/88 after 14 days; assay type: functional; details: H37Rv 331/88, 336 h
[8] = Selectivity ratio of IC50 for human HepG2 cell sto MIC100 for Mycobacterium kansasii 235/80; assay type: functional
[9] = system: HepG2; assay: Cytotoxicity against human HepG2 cells after 24 hrs by MTS assay; assay type: cell-based; details: HepG2, 24 h
Procedure, shortened: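 Hep G2 human liver cells (passage 3–4), 10 000 per well, in MEM with 1% glutamine, 10% fetal serum and 1% non-essential amino acids. Compounds were added from DMSO at eight increasing concentrations in quadruplicate. Exposure was 24 h at 37 °C in 5% CO₂, then MTS reagent for 1.5 h. Formazan was read at 490 nm and IC₅₀ derived as 50% of control viability.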

[10] = system: Mycobacterium tuberculosis; assay: Antimycobacterial activity against Mycobacterium tuberculosis H37Rv 331/88 after 21 days; assay type: functional; details: H37Rv 331/88, 504 h
Procedure, shortened: (§2)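 Micromethod in Sula semisynthetic medium, with compounds added as DMSO solutions over a two-fold series from 1000 down to 1. Inoculum for M. avium 330/88 was a 10⁻⁵ dilution. Plates were incubated at 37 °C and MIC was read after 14 and 21 days.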

[11] = system: Mycobacterium avium; assay: Antimycobacterial activity against isoniazid-, rifampicin-, ofloxacin-, ethambutol-resistant Mycobacterium avium 330/88 after 14 days; assay type: functional; details: 330/88, 336 h; procedure, shortened: as §2
[12] = system: Mycobacterium avium; assay: Antimycobacterial activity against isoniazid-, rifampicin-, ofloxacin-, ethambutol-resistant Mycobacterium avium 330/88 after 21 days; assay type: functional; details: 330/88, 504 h; procedure, shortened: as §2
[13] = system: Mycobacterium kansasii; assay: Antimycobacterial activity against Mycobacterium kansasii 235/80 after 7 days; assay type: functional; details: 235/80, 168 h
Procedure, shortened: (§3)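 Micromethod MIC in Sula semisynthetic medium, with compounds added as DMSO solutions at […]. Incubation at 37 °C. Inocula: M. kansasii 235/80 at dilution 10⁻⁴, clinical isolate 6509/96 at 10⁻⁵.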

[14] = system: Mycobacterium kansasii; assay: Antimycobacterial activity against Mycobacterium kansasii 235/80 after 14 days; assay type: functional; details: 235/80, 336 h; procedure, shortened: as §3
[15] = system: Mycobacterium kansasii; assay: Antimycobacterial activity against Mycobacterium kansasii 235/80 after 21 days; assay type: functional; details: 235/80, 504 h; procedure, shortened: as §3
[16] = system: Mycobacterium kansasii; assay: Antimycobacterial activity against Mycobacterium kansasii 6509/96 after 7 days; assay type: functional; details: 6509/96, 168 h; procedure, shortened: as §3
[17] = system: Mycobacterium kansasii; assay: Antimycobacterial activity against Mycobacterium kansasii 6509/96 after 14 days; assay type: functional; details: 6509/96, 336 h; procedure, shortened: as §3
[18] = system: Mycobacterium kansasii; assay: Antimycobacterial activity against Mycobacterium kansasii 6509/96 after 21 days; assay type: functional; details: 6509/96, 504 h; procedure, shortened: as §3
[19] = system: Staphylococcus aureus; assay: Antibacterial activity against Staphylococcus aureus CCM 4516/08 after 24 hrs by broth microdilution method; assay type: functional; details: CCM 4516/08, 24 h
Procedure, shortened: (§4)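 Microdilution broth method modified from M07-A07, in Mueller-Hinton broth at pH 7.4 (±0.2). Compounds were dissolved in DMSO. Inoculum was made in sterile water to 0.5 McFarland (1.5 × 10⁸ CFU/mL). MIC was taken as IC₉₀, meaning ≥90% growth reduction versus the drug-free control. Growth was read visually and by absorbance at 540 nm.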

[20] = system: Staphylococcus aureus; assay: Antibacterial activity against Staphylococcus aureus CCM 4516/08 after 48 hrs by broth microdilution method; assay type: functional; details: CCM 4516/08, 48 h
Procedure, shortened: (§5)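 Broth microdilution modified from standard M07-A07 in Mueller-Hinton broth at pH 7.4 (±0.2). Compounds were dissolved in DMSO. Inoculum in sterile water was adjusted to 0.5 McFarland (1.5 × 10⁸ CFU/mL). MIC was taken as IC₉₀, i.e. ≥90% growth reduction versus control, read visually and spectrophotometrically at 540 nm.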

[21] = system: Staphylococcus aureus; assay: Antibacterial activity against methicillin-resistant Staphylococcus aureus H 5996/08 after 24 hrs by broth microdilution method; assay type: functional; details: H 5996/08, 24 h; procedure, shortened: as §4
[22] = system: Staphylococcus aureus; assay: Antibacterial activity against methicillin-resistant Staphylococcus aureus H 5996/08 after 48 hrs by broth microdilution method; assay type: functional; details: H 5996/08, 48 h; procedure, shortened: as §4
[23] = system: Staphylococcus epidermidis; assay: Antibacterial activity against methicillin-resistant Staphylococcus epidermidis H 6966/08 after 24 hrs by broth microdilution method; assay type: functional; details: H 6966/08, 24 h; procedure, shortened: as §4
[24] = system: Staphylococcus epidermidis; assay: Antibacterial activity against methicillin-resistant Staphylococcus epidermidis H 6966/08 after 48 hrs by broth microdilution method; assay type: functional; details: H 6966/08, 48 h; procedure, shortened: as §4
[25] = system: Escherichia coli; assay: Antibacterial activity against Escherichia coli CCM 4517 after 24 hrs by broth microdilution method; assay type: functional; details: CCM 4517, 24 h; procedure, shortened: as §5
[26] = system: Klebsiella pneumoniae; assay: Antibacterial activity against Klebsiella pneumoniae D 11750/08 after 24 hrs by broth microdilution method; assay type: functional; details: D 11750/08, 24 h; procedure, shortened: as §5
[27] = system: Klebsiella pneumoniae; assay: Antibacterial activity against ESBL-positive Klebsiella pneumoniae J 14368/08 after 24 hrs by broth microdilution method; assay type: functional; details: J 14368/08, 24 h; procedure, shortened: as §5
[28] = system: Pseudomonas aeruginosa; assay: Antibacterial activity against Pseudomonas aeruginosa CCM 1961 after 24 hrs by broth microdilution method; assay type: functional; details: CCM 1961, 24 h; procedure, shortened: as §5
[29] = system: Candida albicans; assay: Antifungal activity against Candida albicans ATCC 44857 after 24 hrs by broth microdilution method; assay type: functional; details: ATCC 44857, 24 h; procedure, shortened: as §1
[30] = system: Candida tropicalis; assay: Antifungal activity against Candida tropicalis 156 after 24 hrs by broth microdilution method; assay type: functional; details: Candida tropicalis, 156, 24 h; procedure, shortened: as §1
[31] = system: Nakaseomyces glabratus; assay: Antifungal activity against Candida glabrata 20/I after 24 hrs by broth microdilution method; assay type: functional; procedure, shortened: as §1
[32] = system: Pichia kudriavzevii; assay: Antifungal activity against Candida krusei E58 after 24 hrs by broth microdilution method; assay type: functional; details: E58, 24 h; procedure, shortened: as §1
[33] = system: Enterococcus sp.; assay: Antibacterial activity against Enterococcus sp. J 14365/08 after 24 hrs by broth microdilution method; assay type: functional; details: J 14365/08, 24 h; procedure, shortened: as §5
[34] = system: Mycobacterium tuberculosis; assay: Antituberculosis activity against Mycobacterium tuberculosis H37Rv after 18 hrs by alamar blue assay; assay type: functional, organism-based
[35] = Selectivity ratio of IC50 for human HepG2 cell sto MIC90 for methicillin-resistant Staphylococcus aureus H 5996/08; assay type: functional
[36] = system: Mycobacterium avium complex sp.; assay: Antimycobacterial activity against Mycobacterium avium complex; assay type: functional

Row | Structure (SMILES) | Ratio [5] | Ratio [6] | MIC [7] [µM] | Ratio [8] | IC50 [9] [µM] | MIC [10] [µM] | MIC [11] [µM] | MIC [12] [µM] | MIC [13] [µM] | MIC [14] [µM] | MIC [15] [µM] | MIC [16] [µM] | MIC [17] [µM] | MIC [18] [µM] | MIC [19] [µM] | MIC [20] [µM] | MIC [21] [µM] | MIC [22] [µM] | MIC [23] [µM] | MIC [24] [µM] | also measured
1 | Cc1cc(NS(=O)(=O)c2ccc(/N=C/c3cc(Cl)ccc3O)cc2)no1 | 12.1 | 6.1 | 125 (≈ 49 µg/mL) | 12.1 | 193 | 250 (≈ 98 µg/mL) | 62.5 (≈ 24.5 µg/mL) | 125 (≈ 49 µg/mL) | 4 (≈ 1.57 µg/mL) | 8 (≈ 3.13 µg/mL) | 16 (≈ 6.27 µg/mL) | 4 (≈ 1.57 µg/mL) | 4 (≈ 1.57 µg/mL) | 8 (≈ 3.13 µg/mL) | 31.2 (≈ 12.2 µg/mL) | 31.2 (≈ 12.2 µg/mL) | 15.6 (≈ 6.12 µg/mL) | 31.2 (≈ 12.2 µg/mL) | > 500 | > 500 | MIC [1]: > 125 µM; MIC [2]: > 125 µM; MIC [3]: > 125 µM; MIC [4]: > 125 µM; MIC [25]: 125 µM (≈ 49 µg/mL); MIC [26]: 500 µM (≈ 196 µg/mL); MIC [27]: 500 µM (≈ 196 µg/mL); MIC [28]: ≥ 500 µM; MIC [29]: > 125 µM; MIC [30]: > 125 µM; MIC [31]: > 125 µM; MIC [32]: > 125 µM
2 | Cc1cc(C)nc(NS(=O)(=O)c2ccc(NC(=O)c3cc(Cl)ccc3O)cc2)n1 | 5.4 | 10.8 | 125 (≈ 54.1 µg/mL) | 5.4 | 337 | 125 (≈ 54.1 µg/mL) | 32 (≈ 13.9 µg/mL) | 62.5 (≈ 27.1 µg/mL) | 16 (≈ 6.93 µg/mL) | 32 (≈ 13.9 µg/mL) | 62.5 (≈ 27.1 µg/mL) | 16 (≈ 6.93 µg/mL) | 62.5 (≈ 27.1 µg/mL) | 62.5 (≈ 27.1 µg/mL) | 15.6 (≈ 6.76 µg/mL) | 15.6 (≈ 6.76 µg/mL) | 15.6 (≈ 6.76 µg/mL) | 31.2 (≈ 13.5 µg/mL) | 31.2 (≈ 13.5 µg/mL) | 250 (≈ 108 µg/mL) | MIC [1]: 125 µM (≈ 54.1 µg/mL); MIC [4]: 125 µM (≈ 54.1 µg/mL); MIC [33]: 125 µM (≈ 54.1 µg/mL)
3 | Nc1ccc(S(=O)(=O)Nc2nccs2)cc1 [SULFATHIAZOLE] | 1040.3 | 33.2 | 32 (≈ 8.17 µg/mL) | 1040.3 | 4160 | 62.5 (≈ 16 µg/mL) | 62.5 (≈ 16 µg/mL) | 62.5 (≈ 16 µg/mL) | 2 (≈ 0.511 µg/mL) | 4 (≈ 1.02 µg/mL) | 4 (≈ 1.02 µg/mL) | 1 (≈ 0.255 µg/mL) | 2 (≈ 0.511 µg/mL) | 2 (≈ 0.511 µg/mL) | 31.2 (≈ 7.98 µg/mL) | 62.5 (≈ 16 µg/mL) | 62.5 (≈ 16 µg/mL) | 125 (≈ 31.9 µg/mL) | > 500 | > 500 | IC50 [34]: ≥ 5 µM
4 | Cc1cc(NS(=O)(=O)c2ccc(N)cc2)no1 [SULFAMETHOXAZOLE] | 163.9 | 5.2 | 32 (≈ 8.11 µg/mL) | 163.9 | 2620 | 32 (≈ 8.11 µg/mL) | 32 (≈ 8.11 µg/mL) | 62.5 (≈ 15.8 µg/mL) | 8 (≈ 2.03 µg/mL) | 16 (≈ 4.05 µg/mL) | 16 (≈ 4.05 µg/mL) | 4 (≈ 1.01 µg/mL) | 4 (≈ 1.01 µg/mL) | 4 (≈ 1.01 µg/mL) | 250 (≈ 63.3 µg/mL) | 500 (≈ 127 µg/mL) | 62.5 (≈ 15.8 µg/mL) | 250 (≈ 63.3 µg/mL) | 250 (≈ 63.3 µg/mL) | 500 (≈ 127 µg/mL) | MIC [2]: 250 µM (≈ 63.3 µg/mL); Ratio [35]: 5.2; MIC50 [36]: 30 µg/mL (≈ 118 µM); MIC80 [36]: 30 µg/mL (≈ 118 µM); MIC [25]: ≥ 500 µM; MIC [26]: ≥ 500 µM; MIC [27]: ≥ 500 µM; MIC [28]: ≥ 500 µM
